Our source for the inhibition and IC50 values is ChEMBL document CHEMBL1152936, “Human sialidase inhibitors: design, synthesis, and biological evaluation of 4-acetamido-5-acylamido-2-fluoro benzoic acids” (Bioorg Med Chem, 2009).

Activity calls are given as the source filed them. The calls are words filed in the database; no cut-off is given here.

The target in test [1] is Sialidase-1 (Homo sapiens) (UniProt Q99519). Description: Inhibition of human NEU1 transiently transfected in HEK293 cells at 1 mM by fluorimetric analysis. The format is cell-based. Summed up: (§1)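 Enzyme source was the crude supernatant of homogenates from HEK-293 cells transiently transfected with a full-length human sialidase cDNA plasmid. The reaction contained 10–20 nmol substrate (4MU-Neu5Ac) as bound sialic acid, 0.2 mg BSA, sodium acetate pH 4.6 and 0.2 mg Triton X-100. It was incubated at 37 °C for 10–30 min, and released sialic acid was quantified. Inhibitors were tested at 1 mM and reported as percent inhibition.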

Test [2] concerns the target T1, Sialidase-3 (Homo sapiens, UniProt Q9UQ49).
T1 sequence (Q9UQ49 whole entry): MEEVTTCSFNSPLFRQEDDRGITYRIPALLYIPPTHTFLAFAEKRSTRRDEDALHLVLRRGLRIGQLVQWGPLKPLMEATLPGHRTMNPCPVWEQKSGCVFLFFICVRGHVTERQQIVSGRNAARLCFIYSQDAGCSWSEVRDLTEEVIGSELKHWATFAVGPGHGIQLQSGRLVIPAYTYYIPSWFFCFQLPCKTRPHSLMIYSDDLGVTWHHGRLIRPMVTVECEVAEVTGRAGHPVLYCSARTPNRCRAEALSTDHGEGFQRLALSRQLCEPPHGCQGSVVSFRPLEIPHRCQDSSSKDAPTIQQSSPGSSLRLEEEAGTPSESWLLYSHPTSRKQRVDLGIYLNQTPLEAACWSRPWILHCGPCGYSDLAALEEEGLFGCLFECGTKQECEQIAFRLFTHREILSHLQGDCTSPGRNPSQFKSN
Description: Inhibition of human NEU3 transiently transfected in HEK293 cells by fluorimetric analysis. Type of test: cell-based. Summed up: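 The sialidase was the crude supernatant of homogenized HEK-293 cells transiently transfected with full-length human NEU3 cDNA. The mixture held 10–20 nmol 4MU-Neu5Ac as bound sialic acid, 0.2 mg BSA, sodium acetate pH 4.6 and 0.2 mg Triton X-100, run at 37 °C for 10–30 min. Released sialic acid was measured, and IC50 came from nonlinear regression of concentration–inhibition curves.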

A further test has as its target T2, Sialidase-4 (Homo sapiens, UniProt Q8WWR8).
T2 sequence (Q8WWR8 whole entry): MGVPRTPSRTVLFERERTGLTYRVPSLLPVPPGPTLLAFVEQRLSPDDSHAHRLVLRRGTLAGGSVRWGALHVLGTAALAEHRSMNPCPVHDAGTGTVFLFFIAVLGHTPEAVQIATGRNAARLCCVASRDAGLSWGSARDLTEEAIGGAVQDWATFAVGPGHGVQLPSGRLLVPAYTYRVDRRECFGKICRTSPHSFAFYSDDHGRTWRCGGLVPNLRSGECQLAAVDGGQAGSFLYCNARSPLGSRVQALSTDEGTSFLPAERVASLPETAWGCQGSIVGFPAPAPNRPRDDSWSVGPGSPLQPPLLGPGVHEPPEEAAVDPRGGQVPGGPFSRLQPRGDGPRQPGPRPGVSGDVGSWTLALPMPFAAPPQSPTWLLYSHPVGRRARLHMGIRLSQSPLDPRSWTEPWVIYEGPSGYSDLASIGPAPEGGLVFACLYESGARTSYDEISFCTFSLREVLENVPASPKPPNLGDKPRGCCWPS
As to the kind of experiment: Inhibition of human NEU4 transiently transfected in HEK293 cells by fluorimetric analysis.

Test [3] addresses T3, Sialidase-4 (Homo sapiens) (UniProt Q8WWR8).
T3 sequence (whole entry): T2 sequence (Q8WWR8 whole entry)
As to the kind of experiment: Inhibition of human NEU4 transiently transfected in HEK293 cells at 1 mM by fluorimetric analysis. Type of test: cell-based. Summed up:
as §1

The target of test [4] is T4, Sialidase-3 (Homo sapiens) (UniProt Q9UQ49).
T4 sequence (whole entry): T1 sequence (Q9UQ49 whole entry)
Description: Inhibition of human NEU3 transiently transfected in HEK293 cells at 1 mM by fluorimetric analysis. The format is cell-based. The essentials:
as §1

For test [5], the target named is T1, Sialidase-3. As to the kind of experiment: Inhibition of human NEU3 transiently transfected in HEK293T cells by fluorimetric high-performance liquid chromatography. Type of test: cell-based, HEK-293T. Summed up:
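Crude supernatant of homogenates from HEK-293 cells transiently transfected with full-length human sialidase cDNA. Reaction: 10–20 nmol substrate as bound sialic acid, 0.2 mg BSA, sodium acetate pH 4.6, 0.2 mg Triton X-100.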

For orientation: inhibition means the drop in the measured response relative to a control, in per cent. For orientation: IC50 means the point on the concentration scale where inhibition reaches its midpoint. Higher therefore signals a need for much substance.

Take `CC(=O)Nc1cc(F)c(C(=O)O)cc1NC(=O)c1ccc(-c2ccccc2)cc1`: in test [1], the inhibition entry was “inactive”. For the same compound, the IC50 against Sialidase-3 [2] and at Sialidase-4 was at least 5000 µM each time.
Regarding `CC(=O)Nc1cc(F)c(C(=O)O)cc1NC(=O)C1CCCCC1`, the inhibition entry in test [1] and in test [4] was “inactive” in each case. In test [3], this compound had an inhibition of 6%.
Turning to `CCCC(=O)Nc1cc(C(=O)O)c(F)cc1NC(C)=O`, the inhibition entry in test [1] and in test [4] was “inactive” each time. For the same compound, the inhibition in test [3] is under 5%.
For the compound `CCCCC(=O)Nc1cc(C(=O)O)c(F)cc1NC(C)=O`, the inhibition entry in test [1] was “inactive”. Further, the inhibition is under 5% in test [3] and 13% in test [4].
As to `CC(=O)Nc1cc(F)c(C(=O)O)cc1NC(=O)C(C)C`, the inhibition entry in test [1] and in test [4] was “inactive” in each case. The same compound returned an inhibition in test [3] of 11%.
Turning to `CCC(C)C(=O)Nc1cc(C(=O)O)c(F)cc1NC(C)=O` (stereo unspecified), the inhibition entry in test [1], in test [3] and in test [4] was “inactive” throughout.
With `CC(=O)Nc1cc(F)c(C(=O)O)cc1NC(=O)c1ccc2ccccc2c1`, the inhibition entry in test [1] is “inactive”. Besides, the inhibition in test [3] came to 10%; in test [4] it was 8%.
Take `CC(=O)Nc1cc(F)c(C(=O)O)cc1NC(C)=O`: in test [1], the inhibition result is “inactive”. Besides, the results for the inhibition in test [3] and in test [4] were 8% and 23%, respectively. In addition, at Sialidase-3 [2], the IC50 was over 2000 µM.
Take `CC(=O)Nc1cc(F)c(C(=O)O)cc1NC(=O)C(C)(C)C`: the inhibition result in test [1] and in test [4] was “inactive” each time. In test [3], this compound came in with an inhibition of under 5%.
For the compound `CC(=O)Nc1cc(F)c(C(=O)O)cc1NC(=O)C1CC1`, the inhibition result in test [1], in test [3] and in test [4] was “inactive” throughout.
Regarding `CC(=O)Nc1cc(F)c(C(=O)O)cc1NC(=O)c1ccccc1`, the inhibition entry in test [1], in test [3] and in test [4] was “inactive” each time.
As to `CCC(CC)C(=O)Nc1cc(C(=O)O)c(F)cc1NC(C)=O`, the inhibition result in test [1] and in test [4] was “inactive” throughout. The compound also displayed an inhibition in test [3] of under 5%.
Consider `CC(=O)Nc1cc(F)c(C(=O)O)cc1NC(=O)C1CCCC1`, for which the inhibition result in test [1], in test [3] and in test [4] was “inactive” each time.
On to `CC(=O)N[C@H]1[C@H]([C@H](O)[C@H](O)CO)OC(C(=O)O)=C[C@@H]1O` [NEU5AC2EN], for which the IC50 on Sialidase-3 [5] is 60 µM.
